GI50 and IC50 data for 14 molecules are collected here from ChEMBL document CHEMBL1138668, “Structural studies on bioactive compounds. 39. Biological consequences of the structural modification of DHFR-inhibitory 2,4-diamino-6-(4-substituted benzylamino-3-nitrophenyl)-6-ethylpyrimidines ('benzoprims')” (J Med Chem, 2004).

What is called GI50 is the concentration giving 50% growth inhibition.

The structures appear in SMILES notation.

Assay [1] relates to HT-29. The assay can be described thus: Growth inhibitory activity against human HT-29 cell line. It is filed as functional. An outline of the steps:
(§1)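 HCT-116 or HT29 colon cells in RPMI 1640 with L-glutamine and 10% heat-inactivated FBS, 37 °C, 5% CO2. Cells were plated at densities suited to the growth rate and allowed to attach 4–24 h. Drug from 10 mM DMSO stocks was then added and cells incubated 4 days. MTT readout: 4 h with MTT, formazan dissolved in DMSO:glycine buffer (4:1), A550. A time-zero plate gave the starting density. Values are GI50, mean of three experiments.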

The subject of assay [2] is HCT-116. The assay can be described thus: Growth inhibitory activity against human HCT116 cell line in presence of Hypoxanthine thymidine(HT). It is filed as functional. The procedure, abridged:
(§2)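 Same 4-day MTT growth assay in HCT-116 or HT29 cells, with hypoxanthine 100 µM and thymidine 20 µM (final) added together with the drug. Hypoxanthine stock was in 10 mM NaOH and thymidine in water. Readout was A550 against a time-zero plate. GI50 is the mean of three experiments.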

The subject of assay [3] is HCT-116. The assay can be described thus: Growth inhibitory activity against human HCT116 cell line. The assay is classed as functional. The procedure, abridged:
as §1

In assay [4] the test system is HT-29. The assay can be described thus: Growth inhibitory activity against human HT-29 cell line in presence of Hypoxanthine thymidine(HT). The assay is classed as functional. An outline of the steps: as §2
Another assay deals with T1, Dihydrofolate reductase (Rattus norvegicus, UniProt Q920D2).
T1 sequence (Q920D2 whole entry): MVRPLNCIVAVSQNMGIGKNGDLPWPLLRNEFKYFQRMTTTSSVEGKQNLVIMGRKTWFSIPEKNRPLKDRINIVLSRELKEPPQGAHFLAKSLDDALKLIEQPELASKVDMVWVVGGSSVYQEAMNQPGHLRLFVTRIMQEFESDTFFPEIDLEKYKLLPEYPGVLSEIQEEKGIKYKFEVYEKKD
The assay can be described thus: Inhibitory activity against rat liver Dihydrofolate reductase. Particulars: read-out: I50.

For `Nc1ncc(-c2ccc(Cl)c([N+](=O)[O-])c2)cn1`, the GI50 in the assay with HT-29 [1], in the assay on HCT-116 [2], in the assay on HCT-116 [3] and in the assay with HT-29 [4] was > 50 µM each time.
For `CN(Cc1ccccc1)c1ccc(-c2cnc(N)nc2)cc1[N+](=O)[O-]`, the GI50 is 14 µM in the assay with HT-29 [1], > 50 µM in the assay on HCT-116 [2], > 50 µM in the assay with HCT-116 [3] and 17 µM in the assay with HT-29 [4].
Consider `Nc1ncc(-c2ccc(NCc3ccc(F)cc3)c([N+](=O)[O-])c2)cn1`, for which the 50% growth inhibitory concentration (GI50) in the assay on HT-29 [1] came to 41 µM; in the assay with HCT-116 [2], 47 µM; with HCT-116 [3], 48 µM; in the assay with HT-29 [4], 38 µM.
In the same order, the values of `CCc1nc(N)nc(N)c1-c1ccc2[nH]c(-c3ccc(Cl)cc3)[n+]([O-])c2c1` are > 50 µM, 9 µM, 9 µM and > 50 µM.
Consider `Nc1nc(N)c2[nH]c(Cc3ccc(Cl)c(Cl)c3)nc2n1`, for which, at Dihydrofolate reductase, the IC50 is 252 µM.
On to `CCc1nc(N)nc(N)c1-c1ccc2nn(-c3ccccc3)[n+]([O-])c2c1`, for which the IC50 at Dihydrofolate reductase was 2.7 µM.
As for `CCc1nc(N)nc(N)c1-c1ccc(NCc2ccc(Cl)c(Cl)c2)c([N+](=O)[O-])c1`, the IC50 at Dihydrofolate reductase amounted to 0.008 µM.
`CCc1nc(N)nc(N)c1-c1ccc(NCc2ccccc2OC)c([N+](=O)[O-])c1`: the GI50 in the assay on HT-29 [1] turned out to be 1.5 µM; in the assay with HCT-116 [2], 7.5 µM; in the assay with HCT-116 [3], 0.08 µM; in the assay with HT-29 [4], 11.6 µM.
Take `Nc1ncc(-c2ccc(NCc3ccc(Cl)cc3)c([N+](=O)[O-])c2)cn1`: the concentration for 50% growth inhibition (GI50) was found to be 17 µM with HT-29 [1], 5 µM in the assay on HCT-116 [2], 3 µM in the assay on HCT-116 [3] and 25 µM in the assay with HT-29 [4].
Turning to `CCc1nc(N)nc(N)c1-c1ccc2[nH]c(-c3ccc(F)cc3)[n+]([O-])c2c1`, the 50% growth inhibitory concentration (GI50) in the assay with HT-29 [1] was determined as 46 µM; in the assay on HCT-116 [2], 22 µM; in the assay with HCT-116 [3] it was 17 µM; in the assay on HT-29 [4], 39 µM.
`CCc1nc(N)nc(N)c1-c1ccc(N(C)Cc2ccccc2)c([N+](=O)[O-])c1`: the concentration for 50% growth inhibition (GI50) with HT-29 [1] was determined as 0.48 µM; in the assay with HCT-116 [2] it was 7.4 µM; in the assay on HCT-116 [3], 0.08 µM; with HT-29 [4], 9.2 µM.
Consider `CCc1nc(N)nc(N)c1-c1ccc(Cl)c([N+](=O)[O-])c1`, for which the GI50 is 3.8 µM in the assay on HT-29 [1], 38 µM in the assay with HCT-116 [2], 0.25 µM with HCT-116 [3] and 40 µM in the assay on HT-29 [4].
Turning to `CN(Cc1cnc2nc(N)nc(N)c2n1)c1ccc(C(=O)N[C@@H](CCC(=O)O)C(=O)O)cc1` [METHOTREXATE], the GI50 in the assay on HT-29 [1] was 0.07 µM; with HCT-116 [2], > 50 µM; with HCT-116 [3] it was 0.01 µM; in the assay on HT-29 [4], > 50 µM.
Regarding `COc1cc(NCc2ccc3nc(N)nc(N)c3c2C)cc(OC)c1OC` [TRIMETREXATE], the GI50 with HT-29 [1] came out at 0.01 µM; with HCT-116 [2] it was 19 µM; with HCT-116 [3], 0.01 µM; in the assay with HT-29 [4] it was 21 µM.
